These results are taken from paper PMC6025808 (Journal of fluorescence, 2017).

In one assay the test system is GK-WT. The assay can be described thus: Change of tryptophan fluorescence yield of GK-WT on adding glucose or glycerol. In kind it is binding, human.
The target of a further assay is T1, GK-W167 (W99R/W257F) (Homo sapiens, UniProt P35557, W257F/W99R).
T1 sequence (P35557 1-465 W99R/W257F): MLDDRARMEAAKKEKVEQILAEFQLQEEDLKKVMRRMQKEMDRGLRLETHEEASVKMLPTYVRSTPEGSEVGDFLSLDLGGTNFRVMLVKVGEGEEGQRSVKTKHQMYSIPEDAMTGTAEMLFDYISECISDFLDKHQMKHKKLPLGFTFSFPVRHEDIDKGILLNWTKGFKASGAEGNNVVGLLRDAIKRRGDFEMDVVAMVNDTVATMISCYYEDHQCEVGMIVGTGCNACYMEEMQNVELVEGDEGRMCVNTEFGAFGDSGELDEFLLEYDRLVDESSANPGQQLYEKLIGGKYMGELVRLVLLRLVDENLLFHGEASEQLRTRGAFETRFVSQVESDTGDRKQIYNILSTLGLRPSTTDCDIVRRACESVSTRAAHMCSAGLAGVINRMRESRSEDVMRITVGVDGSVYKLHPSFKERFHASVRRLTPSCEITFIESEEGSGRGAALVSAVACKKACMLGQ
The assay can be described thus: Change of tryptophan fluorescence yield of GK-W167 on adding glucose or glycerol. Type of assay: binding. The method in brief: (§1)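 Recombinant human β-cell glucokinase single-Trp variant, made as a GST fusion in E. coli, cleaved with factor Xa, and repurified. Buffer was 20 mM K phosphate, 50 mM KCl, 1 mM EDTA, 1 mM DTT, pH 7.2, with or without 100 mM D-glucose or 95% glycerol (v/v). Excitation 295 nm, emission 300–500 nm, 20 °C. Quantum yield was measured against NATA (φ 0.14) in water at A < 0.05, with refractive-index correction. The ratio is with/without additive.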

Assay [1] deals with T2, GK-WT (recombinant wild type human β-cell glucokinase) (Homo sapiens, UniProt P35557).
T2 sequence (P35557 1-465): T1 sequence (P35557 1-465 W99R/W257F) with R99W, F257W
Briefly: D-glucose binding to GK-WT by tryptophan fluorescence titration. An outline of the steps:
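Recombinant human wild-type β-cell glucokinase was titrated with D-glucose in K-phosphate buffer, pH 7.2, with or without cosolvent, and read by Trp fluorescence at 20 °C (excitation 295 nm, emission 300–500 nm). Fluorescence was fitted to F = F0 + (Fsat − F0)[glucose]/([glucose] + Kd) to give Kd and F/F0, the intensity at glucose saturation over the intensity without glucose.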

The target of a further assay is T3, GK-W99 (W167F/W257F) (Homo sapiens, UniProt P35557, W167F/W257F).
T3 sequence (P35557 1-465 W167F/W257F): T1 sequence (P35557 1-465 W99R/W257F) with R99W, W167F
The assay can be described thus: Change of tryptophan fluorescence yield of GK-W99 on adding glucose or glycerol. In kind it is binding. The settings on record: GK-W99, 95% glycerol/buffer (v/v). An outline of the steps:
as §1

The target of the next assay is T4, GK-W257 (W99R/W167F) (Homo sapiens, UniProt P35557, W167F/W99R).
T4 sequence (P35557 1-465 W99R/W167F): T1 sequence (P35557 1-465 W99R/W257F) with W167F, F257W
The assay can be described thus: Change of tryptophan fluorescence yield of GK-W257 on adding glucose or glycerol. In kind it is binding. The settings on record: GK-W257, 95% glycerol/buffer (v/v). The method in brief:
as §1

Assay [2] deals with T5, GK-W65 (W99R/W167F/W257F/T65W) (Homo sapiens, UniProt P35557, T65W/W167F/W257F/W99R).
T5 sequence (P35557 1-465 T65W/W99R/W167F/W257F): T1 sequence (P35557 1-465 W99R/W257F) with T65W, W167F
Briefly: Change of tryptophan fluorescence yield of GK-W65 on adding glucose or glycerol. Particulars: GK-W65, 95% glycerol/buffer (v/v). In kind it is binding. An outline of the steps:
as §1

One may read the Kd as the free concentration of one partner at which half of the binding sites on the other are occupied at equilibrium, for simple one-to-one binding.

SMILES strings stand for the structures. Changes are numbered by the printed parent chain. Where two headings read alike, the source gives them in different places.

As to `OC[C@H]1OC(O)[C@H](O)[C@@H](O)[C@@H]1O` (stereo partly drawn) [D-glucose], the “(Φf)/Φ0 observed, fluorescence quantum yield with/without (times)” value was 2.0 in the assay with GK-WT (100 mM D-glucose in buffer, listed as Glucose); around 2 in the assay on GK-WT (100 mM D-glucose in buffer, listed as glucose); 1.8 at GK-W167 (W99R/W257F) (GK-W167, 100 mM D-glucose in buffer, listed as Glucose); “about 1.8” on GK-W167 (W99R/W257F) (GK-W167, 100 mM D-glucose in buffer, listed as glucose). The “F/F0 upon D-glucose binding” value is 1.74 in assay [1] (1 M sucrose), 1.71 in assay [1] (1 M trehalose), 1.63 in assay [1] (2 M L-glucose) and 1.74 in assay [1] (20% glycerol). Further, the Kd in assay [1] (D-glucose binding KD, 1 M sucrose) came out at 3.57 mM; in assay [1] (D-glucose binding KD, 1 M trehalose), 1.75 mM; in assay [1] (D-glucose binding KD, 2 M L-glucose), 1.12 mM; in assay [1] (read-out: D-glucose binding KD, PO4 buffer pH 7.2, 20 °C), 7.39 mM.

In the case of `OCC(O)CO` [glycerol], the “(Φf)/Φ0 observed, fluorescence quantum yield with/without (times)” value on GK-W99 (W167F/W257F) is reported as “over 4.6”; at GK-W99 (W167F/W257F) (listed as Glycerol), 4.6; at GK-W257 (W99R/W167F), 1.3; in the assay on GK-WT (95% glycerol/buffer (v/v)) it was 2.6; at GK-W167 (W99R/W257F) (GK-W167, 95% glycerol/buffer (v/v)) it was around 2.3; in assay [2] it was 1.1.
